Screening data from PubChem.
Runt-CBFb FRET: inhibitors of human RUNX1 Runt domain binding to CBFb | Cerulean-Runt/Venus-CBFb FRET ratio 530/480, 1 h | inhibition, % at 20 µM | Q01196+Q13951 | 220,000 tested, 0.46% active;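 active = inhibition over about 50% at 20 µM in the single-dose screen, limit read from the data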;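 also: 0% = DMSO wells and 100% = excess unlabeled CBFb competitor control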
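Assay system: Cerulean-tagged RUNX1 Runt domain (FRET donor) fusion protein / Amount: 100 nM each of Venus-CBFb and Cerulean-Runt domain / Medium: Tris buffer pH 7.5 with salts and BSA / Also added: Venus-CBFb 100 nM / Schedule: 1 h complex formation plus 1 h compound treatment, room temperature / Signal: FRET fluorescence / Read-out: loss of energy transfer signal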
AI-2 QS mod: modulates the Vibrio harveyi AI-2 quorum sensing system | Vibrio harveyi JMH597 AI-2 luminescence/OD600 ratio, 9 h; active compounds read low; strain lacks LuxN and CqsS sensors; 0 = neutral-control median | activity change, % at 7.5 µM | 300,000 tested, 0.4% active; in the data active = activity change below about -75%, passing the limit was not always enough; inconclusive = no clear call, values can overlap the other calls;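 also: luminescence divided by OD600 gain over 9 h not by final OD600 alone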
RanGTP-Imp inh: inhibitors of RanGTP-importin-beta interaction, primary screen, biochemical, FRET, CFP-Ran, YFP-importin-beta, homogeneous | 300,000 tested, 1.1% active | inhibition, % (no concentration beside the values) | cell-free CFP-Ran/YFP-importin-beta FRET ratio;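 active = more than half of the replicate wells show a fall in the fluorescence ratio signal beyond about 16%, limit read from the data, passing the limit was not always enough; inconclusive = exactly half of the replicate wells pass the set limit; inactive = fewer than half of replicates pass the limit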;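 also: 0% = DMSO wells and 100% = Ran loaded with GDP instead of GTP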
proKLK7 act: activators of human kallikrein-7 zymogen. activation, % at 7 µM. purified proKLK7, EDANS-DABCYL substrate fluorescence; 100% is mature enzyme control, 0% vehicle. P49862. 370,000 tested, 0.9% active;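 active = activation above the mean of all tested compounds plus 3 SD, computed per campaign excluding outliers beyond control limits, cut at about 13% in these data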
Wee1 stabilizer: human Wee1 degradation inhibition, primary screen; AID 1321; reporter increase, % at 5 µM; HeLa Luc-Wee1K328M stability, luciferase luminescence; 100% = proteasome inhibitor MG132 effect; 220,000 tested, 1.2% active;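 active = activation above the mean of all tested compounds plus 3 SD, set per screening run, cut at about 8.8% in these data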;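 also: cells exposed to compound for 20 h before luminescence read; 0% = DMSO alone and 100% = MG132 at 30 µM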
Target sequence (P30291 whole entry K328M): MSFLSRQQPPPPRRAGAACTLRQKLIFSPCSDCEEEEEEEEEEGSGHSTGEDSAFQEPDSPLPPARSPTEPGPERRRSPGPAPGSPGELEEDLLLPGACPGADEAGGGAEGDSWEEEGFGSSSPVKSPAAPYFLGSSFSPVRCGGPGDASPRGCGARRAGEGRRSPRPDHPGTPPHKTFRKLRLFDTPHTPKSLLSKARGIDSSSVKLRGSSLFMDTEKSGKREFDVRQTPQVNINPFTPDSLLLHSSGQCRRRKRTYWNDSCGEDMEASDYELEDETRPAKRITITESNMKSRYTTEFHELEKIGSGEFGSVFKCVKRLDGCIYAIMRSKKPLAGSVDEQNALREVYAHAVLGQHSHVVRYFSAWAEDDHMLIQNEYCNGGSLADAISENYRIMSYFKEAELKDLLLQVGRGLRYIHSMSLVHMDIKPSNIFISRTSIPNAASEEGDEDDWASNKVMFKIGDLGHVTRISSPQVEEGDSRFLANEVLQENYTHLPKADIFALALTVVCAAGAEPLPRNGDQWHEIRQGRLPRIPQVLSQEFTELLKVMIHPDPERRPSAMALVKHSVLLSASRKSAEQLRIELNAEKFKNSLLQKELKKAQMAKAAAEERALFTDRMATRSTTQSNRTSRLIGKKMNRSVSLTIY
Runt-SMMHC FRET: Runt domain-CBFb-SMMHC interaction inhibition | inhibition, % at 20 µM | 220,000 tested, 0.74% active | Cerulean-Runt/Venus-CBFb-SMMHC FRET ratio 530/480, 1 h;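 active = mean inhibition across duplicate retests at 20 µM reaching about 50%, limit read from the data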;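 also: 0% = DMSO wells and 100% = wells with excess untagged CBFb-SMMHC; inhibitors lower the FRET ratio by blocking Runt binding to CBFb-SMMHC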
Starred values were filed as active, the others as inactive; ? = inconclusive; . = not tested or not shown. The list is not random: actives were taken first. Their share in the collection is about 2.9%.

SMILES	Runt-CBFb FRET	AI-2 QS mod	RanGTP-Imp inh	proKLK7 act	Wee1 stabilizer	Runt-SMMHC FRET
CC(C)(C)c1ccc(C(=O)NNC(=O)CNC(=O)c2cccs2)cc1	.	.	.	-1	.	.
CCCOc1ccc(CCC(=O)N/N=C/c2ccc([N+](=O)[O-])o2)cc1	1	-224*	-3	0	2	0
CN(C)C(=O)c1cccc(-c2cccc3nccn23)c1	.	.	.	2	.	.
Cc1ccc(-c2onc3ccc(C=O)cc23)cc1	-1	4	23*	-20	-1	-7
CCCCOC(=O)c1ccc(-c2ccc(/C=N/NC(=S)NCC)o2)cc1	3	36	43*	-7	2	9
Cc1cccc2cc(C#N)c(NCCNS(=O)(=O)c3ccccc3)nc12	26	32	13	-1	-3	58*
CCOc1ccc(-c2cc(CCCC(=O)Nc3cccc(OC)c3)no2)cc1	-2	20	27*	0	-2	-2
CNC(=O)c1c(NC(=O)c2ccc(S(=O)(=O)N3CCCc4ccccc43)cc2)sc2c1CCN(C)C2	-262	13	28*	-4	-3	-48
CCN(CC)c1ccc(/C=c2\sc3nc4ccccc4n3c2=O)c(O)c1	20	36	135*	-43	0	92*
O=C(NCCCN1CCOCC1)c1sc2cc(Cl)ccc2c1Cl	1	14	.	0	7	0
O=C(COC(=O)Cn1cnc2ccccc21)Nc1cc2c(cc1Cl)C(=O)c1ccccc1C2=O	3	14	1	0	11*	-6
COC1OC2COC(c3ccccc3)OC2C2OC(c3ccccc3)OC12 (configuration not stated)	.	.	.	0	.	.
Cc1cccc(CN2CCC(C(=O)Nc3ccc(-n4nc(C)cc4C)cc3)CC2)n1	.	7	?	0	.	.
OC(COc1ccc2cc(Br)ccc2c1)CN1CCOCC1 (configuration not stated)	0	22	2	0	-1	-1
Nc1c(C(=O)NCc2ccc3c(c2)OCO3)c2nc3ccccc3nc2n1CCCN1CCOCC1	22	20	61*	-16	1	81*
CC(=O)NS(=O)(=O)c1ccc(NS(=O)(=O)c2ccc(F)cc2)cc1	89*	9	-1	-1	2	6
Cc1ccc(NC(=O)C2CCN(S(=O)(=O)c3c(C)n[nH]c3C)CC2)nc1	0	12	1	0	10*	4
Cc1cc(C)n(CC(=O)NNC(=O)c2ccc(S(C)(=O)=O)cc2)n1	.	.	.	0	.	.
COc1ccc(NC(=O)c2ccc(-c3ccc(OC)cc3)s2)cc1	1	11	1	0	3	2
O=C(c1ccco1)c1coc2c1cc(O)c1ccccc12	10	19	2	-1	-2	1
COc1cccc(/C=N/NC(=O)NC2CCCCC2)c1O	6	4	5	-16	10*	-1
Cc1ccc(CNc2nc(N)c([N+](=O)[O-])c(Nc3ccc(F)cc3)n2)cc1	0	17	19*	0	-2	4
Cc1ccc(NC(=O)c2ccccc2)cc1	0	15	1	0	0	0
CCC(=O)Nc1ccc(NC(=O)CSc2nc3c(c(=O)n(C)c(=O)n3C)n2CC)cc1	.	-10	3	0	.	.
COc1cccc(OCC(=O)O/N=C(\N)c2ccncc2)c1	.	-76*	?	0	.	.
SMILES	Runt-CBFb FRET	AI-2 QS mod	RanGTP-Imp inh	proKLK7 act	Wee1 stabilizer	Runt-SMMHC FRET
Nc1nccc(-c2cc(-c3ccc(Cl)cc3Cl)no2)n1	1	13	-3	0	10*	-1
COC(=O)[C@H](CC(C)C)NC(=O)Nc1ccccc1F	3	.	0	0	-3	2
Cc1ccc(C(=O)Nc2nc(C)c(C(=O)Nc3ccc4c(c3)CCC4)s2)cc1	1	12	-1	-5	9.8*	4
COC(=O)Cc1nnn2c1[C@@H](C)[C@@H](c1ccccc1Br)OC[C@H](C)C2	.	.	.	-1	.	.
CCn1c2ccccc2c2cc(NC(=O)COC(=O)c3cccc(F)c3F)ccc21	.	.	.	0	.	.
O=C(O)c1cnc(-c2ccccc2)nc1C(F)(F)F	-1	5	4	1	11*	-3
